Source: ChEMBL document CHEMBL4689842, “EUbOPEN Chemogenomics Library wave 1” (2021)

System: U2OS
Assay: Multiplex assay against U2OS
Type: toxicity, cell-based
Settings: human
Summary of the method: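 On a CQ1 microscope at 37°C and 5% CO2, live cells were imaged after compound addition. They had been stained at seeding with Hoechst33342, BioTracker Green Microtubule Cytoskeleton Dye, MitoTracker Red and Annexin V Alexa Fluor 680. CellPathfinder machine-learning gating assigned cells to Hoechst high-intensity objects or normal cells, normal cells to healthy, pyknosed or fragmented nuclei, and pyknosed cells to mitotic or apoptotic. Tubulin, mitochondrial-mass and membrane-permeability phenotypes are per cents of healthy-nucleus cells.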

[1] = 12 h, 1 µM, compound concentration 1 uM, replicate 1
[2] = 12 h, 1 µM, compound concentration 1 uM, replicate 2
[3] = 12 h, 10 µM, compound concentration 10 uM, replicate 1
[4] = 12 h, 10 µM, compound concentration 10 uM, replicate 2
[5] = 24 h, 1 µM, compound concentration 1 uM, replicate 1
[6] = 24 h, 1 µM, compound concentration 1 uM, replicate 2
[7] = 24 h, 10 µM, compound concentration 10 uM, replicate 1
[8] = 24 h, 10 µM, compound concentration 10 uM, replicate 2

Q: Cl.Cl.NC1(c2ccc(-c3nc4ccn5c(=O)[nH]nc5c4cc3-c3ccccc3)cc2)CCC1 was tested. Which “Population Apoptotic (%)” value [1] did it give?
A: Its value is 53%.

Q: What about the “Population Fragmented Nuclei (%)” value [1] of the same molecule?
A: The value was 11%.

Q: And the “Population Healthy Nuclei (%)” value [1]?
A: The value was 81%.

Q: What about the “Population Hoechst High Intensity Objects (%)” value [1] of the same molecule?
A: Its value is 1%.

Q: What about the “Population Membrane Permeable-Phenotype (%)” value [1] of the same molecule?
A: Its value is 20%.

Q: What about the “Population Mitochondria Different-Phenotype (%)” value [1] of the same molecule?
A: Its value is 13%.

Q: What about the “Population Mitotic Cells (%)” value [1] of the same molecule?
A: Its value is 46%.

Q: What about the “Population Normal (%)” value [1] of the same molecule?
A: Its value is 98%.

Q: And the “Population Pyknosed Nuclei (%)” value [1]?
A: Its value is 6%.

Q: What about the “Population Tubulin-Different-Phenotype (%)” value [1] of the same molecule?
A: The value was 14%.

Q: And the “Total Cell Count” value [1]?
A: Its value is 154.

Q: What about the “Population Apoptotic (%)” value [2] of the same molecule?
A: Its value is 50%.

Q: And the “Population Fragmented Nuclei (%)” value [2]?
A: Its value is 17%.

Q: And the “Population Healthy Nuclei (%)” value [2]?
A: The value was 77%.

Q: What about the “Population Hoechst High Intensity Objects (%)” value [2] of the same molecule?
A: The value was 12%.

Q: What about the “Population Membrane Permeable-Phenotype (%)” value [2] of the same molecule?
A: Its value is 10%.

Q: What about the “Population Mitochondria Different-Phenotype (%)” value [2] of the same molecule?
A: The value was 17%.

Q: What about the “Population Mitotic Cells (%)” value [2] of the same molecule?
A: Its value is 50%.

Q: And the “Population Normal (%)” value [2]?
A: The value was 87%.

Q: And the “Population Pyknosed Nuclei (%)” value [2]?
A: The value was 4%.

Q: What about the “Population Tubulin-Different-Phenotype (%)” value [2] of the same molecule?
A: Its value is 19%.

Q: What about the “Total Cell Count” value [2] of the same molecule?
A: The value was 116.

Q: And the “Population Apoptotic (%)” value [3]?
A: The value was 22%.

Q: And the “Population Fragmented Nuclei (%)” value [3]?
A: Its value is 16%.

Q: What about the “Population Healthy Nuclei (%)” value [3] of the same molecule?
A: Its value is 40%.

Q: And the “Population Hoechst High Intensity Objects (%)” value [3]?
A: The value was 9%.

Q: What about the “Population Membrane Permeable-Phenotype (%)” value [3] of the same molecule?
A: Its value is 28%.

Q: And the “Population Mitochondria Different-Phenotype (%)” value [3]?
A: Its value is 53%.

Q: And the “Population Mitotic Cells (%)” value [3]?
A: The value was 77%.

Q: What about the “Population Normal (%)” value [3] of the same molecule?
A: Its value is 90%.

Q: What about the “Population Pyknosed Nuclei (%)” value [3] of the same molecule?
A: Its value is 42%.

Q: And the “Population Tubulin-Different-Phenotype (%)” value [3]?
A: Its value is 70%.

Q: And the “Total Cell Count” value [3]?
A: The value was 190.

Q: What about the “Population Apoptotic (%)” value [4] of the same molecule?
A: The value was 11%.

Q: What about the “Population Fragmented Nuclei (%)” value [4] of the same molecule?
A: Its value is 26%.

Q: And the “Population Healthy Nuclei (%)” value [4]?
A: The value was 42%.

Q: And the “Population Hoechst High Intensity Objects (%)” value [4]?
A: The value was 16%.

Q: And the “Population Membrane Permeable-Phenotype (%)” value [4]?
A: Its value is 16%.

Q: And the “Population Mitochondria Different-Phenotype (%)” value [4]?
A: The value was 51%.

Q: And the “Population Mitotic Cells (%)” value [4]?
A: The value was 88%.

Q: And the “Population Normal (%)” value [4]?
A: The value was 83%.

Q: What about the “Population Pyknosed Nuclei (%)” value [4] of the same molecule?
A: Its value is 31%.

Q: What about the “Population Tubulin-Different-Phenotype (%)” value [4] of the same molecule?
A: The value was 66%.

Q: And the “Total Cell Count” value [4]?
A: Its value is 160.

Q: And the “Population Apoptotic (%)” value [5]?
A: The value was 50%.

Q: What about the “Population Fragmented Nuclei (%)” value [5] of the same molecule?
A: Its value is 9%.

Q: And the “Population Healthy Nuclei (%)” value [5]?
A: Its value is 85%.

Q: What about the “Population Hoechst High Intensity Objects (%)” value [5] of the same molecule?
A: The value was 1%.

Q: And the “Population Membrane Permeable-Phenotype (%)” value [5]?
A: Its value is 14%.

Q: And the “Population Mitochondria Different-Phenotype (%)” value [5]?
A: Its value is 11%.

Q: And the “Population Mitotic Cells (%)” value [5]?
A: The value was 50%.

Q: And the “Population Normal (%)” value [5]?
A: The value was 98%.

Q: What about the “Population Pyknosed Nuclei (%)” value [5] of the same molecule?
A: Its value is 5%.

Q: What about the “Population Tubulin-Different-Phenotype (%)” value [5] of the same molecule?
A: The value was 17%.

Q: What about the “Total Cell Count” value [5] of the same molecule?
A: The value was 140.

Q: What about the “Population Apoptotic (%)” value [6] of the same molecule?
A: Its value is 16%.

Q: And the “Population Fragmented Nuclei (%)” value [6]?
A: The value was 14%.

Q: And the “Population Healthy Nuclei (%)” value [6]?
A: Its value is 81%.

Q: And the “Population Hoechst High Intensity Objects (%)” value [6]?
A: The value was 8%.

Q: And the “Population Membrane Permeable-Phenotype (%)” value [6]?
A: The value was 10%.

Q: What about the “Population Mitochondria Different-Phenotype (%)” value [6] of the same molecule?
A: Its value is 21%.

Q: And the “Population Mitotic Cells (%)” value [6]?
A: The value was 83%.

Q: And the “Population Normal (%)” value [6]?
A: Its value is 91%.

Q: And the “Population Pyknosed Nuclei (%)” value [6]?
A: The value was 3%.

Q: What about the “Population Tubulin-Different-Phenotype (%)” value [6] of the same molecule?
A: The value was 19%.

Q: What about the “Total Cell Count” value [6] of the same molecule?
A: The value was 103.

Q: What about the “Population Apoptotic (%)” value [7] of the same molecule?
A: The value was 36%.

Q: What about the “Population Fragmented Nuclei (%)” value [7] of the same molecule?
A: Its value is 8%.

Q: What about the “Population Healthy Nuclei (%)” value [7] of the same molecule?
A: The value was 27%.

Q: What about the “Population Hoechst High Intensity Objects (%)” value [7] of the same molecule?
A: The value was 19%.

Q: And the “Population Membrane Permeable-Phenotype (%)” value [7]?
A: Its value is 19%.

Q: What about the “Population Mitochondria Different-Phenotype (%)” value [7] of the same molecule?
A: The value was 68%.

Q: And the “Population Mitotic Cells (%)” value [7]?
A: Its value is 64%.

Q: What about the “Population Normal (%)” value [7] of the same molecule?
A: The value was 80%.

Q: And the “Population Pyknosed Nuclei (%)” value [7]?
A: Its value is 64%.

Q: What about the “Population Tubulin-Different-Phenotype (%)” value [7] of the same molecule?
A: The value was 55%.

Q: And the “Total Cell Count” value [7]?
A: Its value is 268.

Q: And the “Population Apoptotic (%)” value [8]?
A: The value was 29%.

Q: What about the “Population Fragmented Nuclei (%)” value [8] of the same molecule?
A: The value was 18%.

Q: And the “Population Healthy Nuclei (%)” value [8]?
A: The value was 23%.

Q: What about the “Population Hoechst High Intensity Objects (%)” value [8] of the same molecule?
A: Its value is 21%.

Q: And the “Population Membrane Permeable-Phenotype (%)” value [8]?
A: Its value is 11%.

Q: What about the “Population Mitochondria Different-Phenotype (%)” value [8] of the same molecule?
A: The value was 57%.

Q: What about the “Population Mitotic Cells (%)” value [8] of the same molecule?
A: The value was 70%.

Q: And the “Population Normal (%)” value [8]?
A: The value was 78%.

Q: What about the “Population Pyknosed Nuclei (%)” value [8] of the same molecule?
A: Its value is 58%.

Q: And the “Population Tubulin-Different-Phenotype (%)” value [8]?
A: Its value is 48%.

Q: And the “Total Cell Count” value [8]?
A: Its value is 181.
